Test results as given in ChEMBL document CHEMBL4689842, “EUbOPEN Chemogenomics Library wave 1” (2021).

System: U2OS
Assay: Multiplex assay against U2OS
Type: toxicity, cell-based
Conditions: human
In short: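 Cells stained live at seeding with Hoechst33342, BioTracker Green Microtubule Cytoskeleton Dye, MitoTracker Red and Annexin V Alexa Fluor 680 were imaged on a CQ1 microscope at 37°C and 5% CO2 after compound addition. Their classification by CellPathfinder machine-learning gating ran from Hoechst high-intensity objects versus normal cells, to healthy, pyknosed or fragmented nuclei among normal cells, to mitotic or apoptotic among pyknosed cells. Tubulin, mitochondrial-mass and membrane-permeability phenotypes are per cents of healthy-nucleus cells.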

[1] = 12 h, 1 µM, compound concentration 1 uM, replicate 1
[2] = 12 h, 1 µM, compound concentration 1 uM, replicate 2
[3] = 12 h, 10 µM, compound concentration 10 uM, replicate 1
[4] = 12 h, 10 µM, compound concentration 10 uM, replicate 2
[5] = 24 h, 1 µM, compound concentration 1 uM, replicate 1
[6] = 24 h, 1 µM, compound concentration 1 uM, replicate 2
[7] = 24 h, 10 µM, compound concentration 10 uM, replicate 1
[8] = 24 h, 10 µM, compound concentration 10 uM, replicate 2
[9] = 48 h, 1 µM, compound concentration 1 uM, replicate 1
[10] = 48 h, 1 µM, compound concentration 1 uM, replicate 2
[11] = 48 h, 10 µM, compound concentration 10 uM, replicate 1
[12] = 48 h, 10 µM, compound concentration 10 uM, replicate 2

Q: For Cn1cc(-c2[nH]c3cc(NC(=O)[C@H](N)C4CCCCC4)cc4c3c2C=NNC4=O)cn1, which “Population Apoptotic (%)” value [1] is on record?
A: 44%

Q: And the “Population Fragmented Nuclei (%)” value [1]?
A: 11%

Q: What about the “Population Healthy Nuclei (%)” value [1] of the same compound?
A: 76%

Q: What about the “Population Hoechst High Intensity Objects (%)” value [1] of the same compound?
A: 3%

Q: What about the “Population Membrane Permeable-Phenotype (%)” value [1] of the same compound?
A: 6%

Q: What about the “Population Mitochondria Different-Phenotype (%)” value [1] of the same compound?
A: 4%

Q: And the “Population Mitotic Cells (%)” value [1]?
A: 55%

Q: And the “Population Normal (%)” value [1]?
A: 96%

Q: And the “Population Pyknosed Nuclei (%)” value [1]?
A: 11%

Q: And the “Population Tubulin-Different-Phenotype (%)” value [1]?
A: 16%

Q: What about the “Total Cell Count” value [1] of the same compound?
A: 123

Q: What about the “Population Apoptotic (%)” value [2] of the same compound?
A: 33%

Q: What about the “Population Fragmented Nuclei (%)” value [2] of the same compound?
A: 13%

Q: What about the “Population Healthy Nuclei (%)” value [2] of the same compound?
A: 72%

Q: And the “Population Membrane Permeable-Phenotype (%)” value [2]?
A: 4%

Q: What about the “Population Mitochondria Different-Phenotype (%)” value [2] of the same compound?
A: 7%

Q: And the “Population Mitotic Cells (%)” value [2]?
A: 66%

Q: And the “Population Pyknosed Nuclei (%)” value [2]?
A: 13%

Q: And the “Population Tubulin-Different-Phenotype (%)” value [2]?
A: 12%

Q: What about the “Total Cell Count” value [2] of the same compound?
A: 51

Q: And the “Population Apoptotic (%)” value [3]?
A: 47%

Q: What about the “Population Fragmented Nuclei (%)” value [3] of the same compound?
A: 14%

Q: And the “Population Healthy Nuclei (%)” value [3]?
A: 60%

Q: What about the “Population Hoechst High Intensity Objects (%)” value [3] of the same compound?
A: 6%

Q: What about the “Population Membrane Permeable-Phenotype (%)” value [3] of the same compound?
A: 7%

Q: And the “Population Mitochondria Different-Phenotype (%)” value [3]?
A: 34%

Q: And the “Population Mitotic Cells (%)” value [3]?
A: 52%

Q: What about the “Population Normal (%)” value [3] of the same compound?
A: 93%

Q: And the “Population Pyknosed Nuclei (%)” value [3]?
A: 25%

Q: And the “Population Tubulin-Different-Phenotype (%)” value [3]?
A: 28%

Q: And the “Total Cell Count” value [3]?
A: 247

Q: What about the “Population Apoptotic (%)” value [4] of the same compound?
A: 69%

Q: And the “Population Fragmented Nuclei (%)” value [4]?
A: 37%

Q: And the “Population Healthy Nuclei (%)” value [4]?
A: 42%

Q: What about the “Population Hoechst High Intensity Objects (%)” value [4] of the same compound?
A: 9%

Q: And the “Population Membrane Permeable-Phenotype (%)” value [4]?
A: 21%

Q: And the “Population Mitochondria Different-Phenotype (%)” value [4]?
A: 53%

Q: And the “Population Mitotic Cells (%)” value [4]?
A: 30%

Q: And the “Population Normal (%)” value [4]?
A: 90%

Q: And the “Population Pyknosed Nuclei (%)” value [4]?
A: 19%

Q: What about the “Population Tubulin-Different-Phenotype (%)” value [4] of the same compound?
A: 57%

Q: What about the “Total Cell Count” value [4] of the same compound?
A: 91

Q: What about the “Population Apoptotic (%)” value [5] of the same compound?
A: 46%

Q: And the “Population Fragmented Nuclei (%)” value [5]?
A: 9%

Q: What about the “Population Healthy Nuclei (%)” value [5] of the same compound?
A: 80%

Q: What about the “Population Membrane Permeable-Phenotype (%)” value [5] of the same compound?
A: 5%

Q: And the “Population Mitochondria Different-Phenotype (%)” value [5]?
A: 3%

Q: What about the “Population Mitotic Cells (%)” value [5] of the same compound?
A: 53%

Q: And the “Population Pyknosed Nuclei (%)” value [5]?
A: 9%

Q: What about the “Population Tubulin-Different-Phenotype (%)” value [5] of the same compound?
A: 14%

Q: And the “Total Cell Count” value [5]?
A: 121

Q: What about the “Population Apoptotic (%)” value [6] of the same compound?
A: 43%

Q: What about the “Population Fragmented Nuclei (%)” value [6] of the same compound?
A: 13%

Q: And the “Population Healthy Nuclei (%)” value [6]?
A: 70%

Q: What about the “Population Hoechst High Intensity Objects (%)” value [6] of the same compound?
A: 3%

Q: What about the “Population Membrane Permeable-Phenotype (%)” value [6] of the same compound?
A: 9%

Q: What about the “Population Mitochondria Different-Phenotype (%)” value [6] of the same compound?
A: 6%

Q: What about the “Population Mitotic Cells (%)” value [6] of the same compound?
A: 56%

Q: And the “Population Normal (%)” value [6]?
A: 96%

Q: What about the “Population Pyknosed Nuclei (%)” value [6] of the same compound?
A: 15%

Q: And the “Population Tubulin-Different-Phenotype (%)” value [6]?
A: 15%

Q: And the “Total Cell Count” value [6]?
A: 52

Q: What about the “Population Apoptotic (%)” value [7] of the same compound?
A: 67%

Q: And the “Population Fragmented Nuclei (%)” value [7]?
A: 17%

Q: And the “Population Healthy Nuclei (%)” value [7]?
A: 43%

Q: And the “Population Hoechst High Intensity Objects (%)” value [7]?
A: 8%

Q: And the “Population Membrane Permeable-Phenotype (%)” value [7]?
A: 10%

Q: What about the “Population Mitochondria Different-Phenotype (%)” value [7] of the same compound?
A: 16%

Q: And the “Population Mitotic Cells (%)” value [7]?
A: 32%

Q: What about the “Population Normal (%)” value [7] of the same compound?
A: 91%

Q: And the “Population Pyknosed Nuclei (%)” value [7]?
A: 39%

Q: And the “Population Tubulin-Different-Phenotype (%)” value [7]?
A: 19%

Q: What about the “Total Cell Count” value [7] of the same compound?
A: 293

Q: What about the “Population Apoptotic (%)” value [8] of the same compound?
A: 86%

Q: And the “Population Fragmented Nuclei (%)” value [8]?
A: 34%

Q: And the “Population Healthy Nuclei (%)” value [8]?
A: 29%

Q: And the “Population Hoechst High Intensity Objects (%)” value [8]?
A: 16%

Q: What about the “Population Membrane Permeable-Phenotype (%)” value [8] of the same compound?
A: 44%

Q: And the “Population Mitochondria Different-Phenotype (%)” value [8]?
A: 61%

Q: What about the “Population Mitotic Cells (%)” value [8] of the same compound?
A: 13%

Q: And the “Population Normal (%)” value [8]?
A: 83%

Q: What about the “Population Pyknosed Nuclei (%)” value [8] of the same compound?
A: 36%

Q: And the “Population Tubulin-Different-Phenotype (%)” value [8]?
A: 55%

Q: And the “Total Cell Count” value [8]?
A: 106

Q: And the “Population Apoptotic (%)” value [9]?
A: 45%

Q: And the “Population Fragmented Nuclei (%)” value [9]?
A: 7%

Q: And the “Population Healthy Nuclei (%)” value [9]?
A: 81%

Q: And the “Population Hoechst High Intensity Objects (%)” value [9]?
A: 3%

Q: What about the “Population Membrane Permeable-Phenotype (%)” value [9] of the same compound?
A: 2%

Q: And the “Population Mitochondria Different-Phenotype (%)” value [9]?
A: 3%

Q: What about the “Population Mitotic Cells (%)” value [9] of the same compound?
A: 54%

Q: And the “Population Normal (%)” value [9]?
A: 96%

Q: What about the “Population Pyknosed Nuclei (%)” value [9] of the same compound?
A: 10%

Q: And the “Population Tubulin-Different-Phenotype (%)” value [9]?
A: 17%

Q: What about the “Total Cell Count” value [9] of the same compound?
A: 124

Q: What about the “Population Apoptotic (%)” value [10] of the same compound?
A: 42%

Q: What about the “Population Fragmented Nuclei (%)” value [10] of the same compound?
A: 15%

Q: What about the “Population Healthy Nuclei (%)” value [10] of the same compound?
A: 55%

Q: And the “Population Hoechst High Intensity Objects (%)” value [10]?
A: 5%

Q: And the “Population Membrane Permeable-Phenotype (%)” value [10]?
A: 16%

Q: And the “Population Mitochondria Different-Phenotype (%)” value [10]?
A: 18%

Q: What about the “Population Mitotic Cells (%)” value [10] of the same compound?
A: 57%

Q: What about the “Population Normal (%)” value [10] of the same compound?
A: 94%

Q: What about the “Population Pyknosed Nuclei (%)” value [10] of the same compound?
A: 28%

Q: What about the “Population Tubulin-Different-Phenotype (%)” value [10] of the same compound?
A: 24%

Q: What about the “Total Cell Count” value [10] of the same compound?
A: 56

Q: What about the “Population Apoptotic (%)” value [11] of the same compound?
A: 83%

Q: What about the “Population Fragmented Nuclei (%)” value [11] of the same compound?
A: 20%

Q: What about the “Population Healthy Nuclei (%)” value [11] of the same compound?
A: 31%

Q: What about the “Population Hoechst High Intensity Objects (%)” value [11] of the same compound?
A: 13%

Q: What about the “Population Membrane Permeable-Phenotype (%)” value [11] of the same compound?
A: 13%

Q: What about the “Population Mitochondria Different-Phenotype (%)” value [11] of the same compound?
A: 20%

Q: What about the “Population Mitotic Cells (%)” value [11] of the same compound?
A: 16%

Q: What about the “Population Normal (%)” value [11] of the same compound?
A: 86%

Q: And the “Population Pyknosed Nuclei (%)” value [11]?
A: 48%

Q: And the “Population Tubulin-Different-Phenotype (%)” value [11]?
A: 21%

Q: What about the “Total Cell Count” value [11] of the same compound?
A: 395

Q: What about the “Population Apoptotic (%)” value [12] of the same compound?
A: 100%

Q: And the “Population Fragmented Nuclei (%)” value [12]?
A: 40%

Q: What about the “Population Hoechst High Intensity Objects (%)” value [12] of the same compound?
A: 20%

Q: What about the “Population Membrane Permeable-Phenotype (%)” value [12] of the same compound?
A: 66%

Q: What about the “Population Mitochondria Different-Phenotype (%)” value [12] of the same compound?
A: 61%

Q: What about the “Population Mitotic Cells (%)” value [12] of the same compound?
A: 0%

Q: What about the “Population Normal (%)” value [12] of the same compound?
A: 79%

Q: And the “Population Pyknosed Nuclei (%)” value [12]?
A: 28%

Q: What about the “Population Tubulin-Different-Phenotype (%)” value [12] of the same compound?
A: 77%

Q: What about the “Total Cell Count” value [12] of the same compound?
A: 103
